Measured values from different studies.
Lines come from different studies, so protocols differ.
DHFR: Dihydrofolate reductase (DHFR, Homo sapiens, UniProt P00374)
TOP2A: DNA topoisomerase 2-alpha (TOP2A, Homo sapiens, UniProt P11388)
FAAH: Fatty-acid amide hydrolase 1 (FAAH, Homo sapiens, UniProt O00519)
HTR2B: 5-hydroxytryptamine receptor 2B (HTR2B, Homo sapiens, UniProt P41595)

O=C(C=Cc1ccc(O)c(O)c1)OCCc1ccccc1 — IC50 (DHFR; enzyme activity, inhibitor, absorbance): 11.5 µM
O=c1nc(SCc2cc(F)cc(C(F)(F)F)c2)nc(SCc2ccc3ncsc3c2)[nH]1 — IC50 (TOP2A; enzyme activity, inhibitor): 36.3 µM
O=C(Nc1ccc(-c2ccc3cccnc3c2)cc1)C1CCN(S(=O)(=O)c2ccccc2Cl)CC1 — IC50 (FAAH; enzyme activity, inhibitor, fluorescence): 0.0105 µM
Cc1nc(CSc2nc(SCc3ccc(C(F)(F)F)cc3)nc(=O)[nH]2)cs1 — IC50 (TOP2A; enzyme activity, inhibitor): 64.7 µM
Cc1ccc(CNC(=S)NN=Cc2ccc(N3CCCCC3)cc2)cc1 — IC50 (DHFR; enzyme activity, inhibitor): 33.9 µM
O=C(O)/C=C/c1ccc(O)c(O)c1 — IC50 (DHFR; enzyme activity, inhibitor, absorbance): 105 µM
CC1CC2CN(C(C)C(=O)c3c[nH]c4ccccc34)CCN2C1 (stereo not drawn) — IC50 (HTR2B; calcium signal, antagonist): 2.25 µM
CC1CCC(C(C)C)C(OC(=O)C=Cc2ccc(O)c(O)c2)C1 (stereo not drawn) — IC50 (DHFR; enzyme activity, inhibitor, absorbance): 0.182 µM
O=C(Nc1ccc(-c2cccc3ncccc23)cc1)C1CCN(S(=O)(=O)c2ccccc2Cl)CC1 — IC50 (FAAH; enzyme activity, inhibitor, fluorescence): 0.0196 µM
S=C(NN=Cc1ccc(N2CCCCC2)cc1)Nc1ccc(Br)cc1 — IC50 (DHFR; enzyme activity, inhibitor): 26.1 µM
Cc1[nH]c2ccccc2c1SCCNC(=O)CN1CCC(C)C1 (stereo not drawn) — IC50 (HTR2B; calcium signal, antagonist): 3.68 µM
O=c1nc(SCc2ccc(C(F)(F)F)cc2)nc(SCc2ccc3sccc3c2)[nH]1 — IC50 (TOP2A; enzyme activity, inhibitor): 16.3 µM
S=C(NN=Cc1ccc(N2CCCCC2)cc1)Nc1cccc(Cl)c1Cl — IC50 (DHFR; enzyme activity, inhibitor): 47.3 µM
O=c1nc(SCc2cc(F)cc(C(F)(F)F)c2)nc(SCc2nc3ccccc3[nH]2)[nH]1 — IC50 (TOP2A; enzyme activity, inhibitor): 31.7 µM
O=C(Nc1ccc(-c2ccc3ncccc3c2)cc1)C1CCN(S(=O)(=O)c2ccccc2Cl)CC1 — IC50 (FAAH; enzyme activity, inhibitor, fluorescence): 0.0508 µM
CC(C)NCC(COc1cccc2ccccc12)OC(=O)C=Cc1ccc(O)c(O)c1 (stereo not drawn) — IC50 (DHFR; enzyme activity, inhibitor, absorbance): 0.048 µM
Cc1[nH]c2ccccc2c1C(=O)C(C)N1CCC(c2nccn2C)C1 (stereo not drawn) — IC50 (HTR2B; calcium signal, antagonist): 0.0369 µM
O=[N+]([O-])c1ccc(NC(=S)NN=Cc2ccc(N3CCCCC3)cc2)cc1 — IC50 (DHFR; enzyme activity, inhibitor): 16.2 µM
c1ccc(O[C@H]2CCN(Cc3ccc(-c4ccn[nH]4)o3)C2)cc1 — IC50 (HTR2B; calcium signal, antagonist): 15.6 µM
O=[N+]([O-])c1cccc(NC(=S)NN=Cc2ccc(N3CCCCC3)cc2)c1 — IC50 (DHFR; enzyme activity, inhibitor): 13.7 µM
Cc1[nH]c2ccccc2c1SCCNC(=O)C1NCCC1C1CC1 (stereo not drawn) — IC50 (HTR2B; calcium signal, antagonist): 5.36 µM
S=C(NN=Cc1ccc(N2CCCCC2)cc1)Nc1ccc(Cl)cc1 — IC50 (DHFR; enzyme activity, inhibitor): 18.4 µM
Cc1cccc(OCCCC(=O)N2CCNCc3ccccc32)c1 — IC50 (HTR2B; calcium signal, antagonist): 16.9 µM
CC(C)c1ccc(CSc2nc(SCc3ccc4sccc4c3)[nH]c(=O)n2)cc1 — IC50 (TOP2A; enzyme activity, inhibitor): 14.2 µM
CN(C(=O)c1cn[nH]n1)C1CCN(CCc2cccc(Cl)c2Cl)C1 (stereo not drawn) — IC50 (HTR2B; calcium signal, antagonist): 5.53 µM
Nc1nc(N)c(OCCCOc2ccccc2CCC(=O)O)c(-c2ccc(C(F)(F)F)cc2)n1 — IC50 (DHFR; enzyme activity, inhibitor): > 5 µM
COc1ccc(NC(=S)NN=Cc2ccc(N3CCCCC3)cc2)cc1 — IC50 (DHFR; enzyme activity, inhibitor): 44.6 µM
O=C(Nc1ccc(-c2ccnc3ccccc23)cc1)C1CCN(S(=O)(=O)c2ccccc2Cl)CC1 — IC50 (FAAH; enzyme activity, inhibitor, fluorescence): 0.0887 µM
S=C(NCCc1ccccc1)NN=Cc1ccc(N2CCCCC2)cc1 — IC50 (DHFR; enzyme activity, inhibitor): 22.9 µM
COc1ccccc1CC1CCN(CC(=O)c2cc(C)[nH]c2C)C1 (stereo not drawn) — IC50 (5-hydroxytryptamine receptor 2C (HTR2C, Homo sapiens, UniProt P28335); calcium signal, antagonist): 23 µM
